Converted amounts (≈) assume the structure as drawn.
How the values were obtained:
[1] = test system: Escherichia coli; test: Antibacterial activity against Escherichia coli isolate 54 infected in ICR mouse assessed as change in bacterial load at 6.25 to 50 mg/kg, sc; assay type: functional; details: dose mg/kg 6.25-50; route subcutaneous
In short: (§1)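 Female CD-1/ICR mice (~25 g) were made neutropenic with intraperitoneal cyclophosphamide, 150 mg/kg 4 days and 100 mg/kg 1 day before inoculation. Isolates were grown on blood agar at 35°C for 18–24 h, and 0.1 ml of 10^7 CFU/ml was injected intramuscularly per thigh. At 2 h, tigecycline in saline was given sc as single or multiple doses of 3.125–50 mg/kg. Thighs were homogenized at 24 h and plated. Read-out was mean change in log10 CFU/ml versus 0-h controls, three mice per group.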

[2] = Ratio of fAUC to MIC in extended-spectrum beta-lactamase producing Klebsiella pneumoniae isolate 255-infected ICR mouse at bacteriostatic concentration; assay type: functional
In short: (§2)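 EI50, EI80 and the static exposure were read from fitted curves. Free AUC came from earlier mouse PK using concentration-dependent protein binding set at Cmax. MICs were run in triplicate by CLSI broth microdilution in Mueller-Hinton broth prepared <12 h before testing, or by Etest.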

[3] = Ratio of fAUC to MIC in extended-spectrum beta-lactamase producing Escherichia coli isolate 322-infected ICR mouse at 50% maximal effective concentration; assay type: functional; in short: as §2
[4] = test system: Escherichia coli; test: Antibacterial activity against extended-spectrum beta-lactamase producing Escherichia coli isolate 321 by broth microdilution method; assay type: functional
In short: (§3)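 Tigecycline MICs by broth microdilution per CLSI guidelines, run in triplicate. Mueller-Hinton broth was prepared fresh less than 12 h before testing.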

[5] = Ratio of fAUC to MIC in extended-spectrum beta-lactamase producing Klebsiella pneumoniae isolate 266 at bacteriostatic concentration; assay type: functional; in short: as §2
[6] = Ratio of fAUC to MIC in extended-spectrum beta-lactamase producing Klebsiella pneumoniae isolate 255-infected ICR mouse at 50% maximal effective concentration; assay type: functional
In short: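 Female CD-1/ICR mice (~25 g) were made neutropenic with cyclophosphamide IP (150 mg/kg day −4, 100 mg/kg day −1). Each thigh received 0.1 ml IM of 10^7 CFU/ml inoculum. Tigecycline in saline was given SC 2 h later, single or multiple doses, 6.25–300 mg/kg/day. Three mice per group.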

[7] = test system: Escherichia coli; test: Antibacterial activity against extended-spectrum beta-lactamase producing Escherichia coli isolate 315 infected in ICR mouse assessed as change in bacterial load at 6.25 to 50 mg/kg, sc; assay type: functional; details: dose mg/kg 6.25-50; route subcutaneous; in short: as §1
[8] = test system: Klebsiella pneumoniae; test: Antibacterial activity against carbapenemase producing Klebsiella pneumoniae isolate 321 infected in ICR mouse assessed as change in bacterial load at 6.25 to 50 mg/kg, sc; assay type: functional; details: dose mg/kg 6.25-50; route subcutaneous; in short: as §1
[9] = Ratio of fAUC to MIC in extended-spectrum beta-lactamase producing Klebsiella pneumoniae isolate 320-infected ICR mouse at 50% maximal effective concentration; assay type: functional; in short: as §2
[10] = Ratio of fAUC to MIC in Klebsiella pneumoniae isolate 135 at bacteriostatic concentration; assay type: functional; in short: as §2
[11] = test system: Escherichia coli; test: Antibacterial activity against Escherichia coli isolate 120 by broth microdilution method; assay type: functional; in short: as §3
[12] = Ratio of fAUC to MIC in extended-spectrum beta-lactamase producing Klebsiella pneumoniae isolate 255-infected ICR mouse at 80% maximal effective concentration; assay type: functional; in short: as §2
[13] = test system: Mus musculus; test: AUC in ICR mouse at 6.25 mg/kg, sc; details: in vivo
[14] = Ratio of fAUC to MIC in extended-spectrum beta-lactamase producing Escherichia coli isolate 315-infected ICR mouse at 50% maximal effective concentration; assay type: functional; in short: as §2
[15] = Ratio of fAUC to MIC in carbapenemase producing Klebsiella pneumoniae isolate 321-infected ICR mouse at bacteriostatic concentration; assay type: functional; in short: as §2
[16] = Ratio of fAUC to MIC in extended-spectrum beta-lactamase producing Escherichia coli isolate 322-infected ICR mouse at bacteriostatic concentration; assay type: functional; in short: as §2
[17] = test system: Escherichia coli; test: Antibacterial activity against Escherichia coli isolate 120 infected in ICR mouse assessed as change in bacterial load at 6.25 to 50 mg/kg, sc; assay type: functional; details: dose mg/kg 6.25-50; route subcutaneous; in short: as §1
[18] = Ratio of fAUC to MIC in extended-spectrum beta-lactamase producing Klebsiella pneumoniae isolate 320-infected ICR mouse at 80% maximal effective concentration; assay type: functional; in short: as §2
[19] = test system: Klebsiella pneumoniae; test: Antibacterial activity against Klebsiella pneumoniae isolate 135 infected in ICR mouse assessed as change in bacterial load at 6.25 to 50 mg/kg, sc; assay type: functional; details: dose mg/kg 6.25-50; route subcutaneous; in short: as §1
[20] = Ratio of fAUC to MIC in extended-spectrum beta-lactamase producing Klebsiella pneumoniae isolate 266-infected ICR mouse at 50% maximal effective concentration; assay type: functional; in short: as §2
[21] = Ratio of fAUC to MIC in Klebsiella pneumoniae isolate 135-infected ICR mouse at 50% maximal effective concentration; assay type: functional; in short: as §2
[22] = Ratio of fAUC to MIC in Escherichia coli isolate 120-infected ICR mouse at 80% maximal effective concentration; assay type: functional; in short: as §2
[23] = test system: Klebsiella pneumoniae; test: Antibacterial activity against extended-spectrum beta-lactamase producing Klebsiella pneumoniae isolate 255 infected in ICR mouse assessed as change in bacterial load at 6.25 to 50 mg/kg, sc; assay type: functional; details: dose mg/kg 6.25-50; route subcutaneous; in short: as §1
[24] = Ratio of fAUC to MIC in Escherichia coli isolate 54-infected ICR mouse at 50% maximal effective concentration; assay type: functional; in short: as §2
[25] = Ratio of fAUC to MIC in extended-spectrum beta-lactamase producing Escherichia coli isolate 315-infected ICR mouse at 80% maximal effective concentration; assay type: functional; in short: as §2
[26] = Ratio of fAUC to MIC in extended-spectrum beta-lactamase producing Escherichia coli isolate 315-infected ICR mouse at bacteriostatic concentration; assay type: functional; in short: as §2
[27] = Ratio of fAUC to MIC in Escherichia coli isolate 54-infected ICR mouse at 80% maximal effective concentration; assay type: functional; in short: as §2
[28] = Ratio of fAUC to MIC in extended-spectrum beta-lactamase producing Klebsiella pneumoniae isolate 320-infected ICR mouse at bacteriostatic concentration; assay type: functional; in short: as §2
[29] = Ratio of fAUC to MIC in Klebsiella pneumoniae isolate 135-infected ICR mouse at 80% maximal effective concentration; assay type: functional; in short: as §2

CN(C)c1cc(NC(=O)CNC(C)(C)C)c(O)c2c1C[C@H]1C[C@H]3[C@H](N(C)C)C(O)=C(C(N)=O)C(=O)[C@@]3(O)C(O)=C1C2=O [TIGECYCLINE]
log10CFU/ml [1]: -2.05 | fAUC/MIC [2]: 2.02 | fAUC/MIC [3]: 6.27 | MIC [4]: 0.25 µg/mL (≈ 0.427 µM) | fAUC/MIC [5]: 5.13 | fAUC/MIC [6]: 2.64 | log10CFU/ml [7]: -2 | log10CFU/ml [8]: -1.46 | fAUC/MIC [9]: 2.01 | fAUC/MIC [10]: 5.4 | MIC [11]: 0.125 µg/mL (≈ 0.213 µM) | fAUC/MIC [12]: 4.81 | AUC [13]: 4800 ng·h/mL | fAUC/MIC [14]: 3.71 | fAUC/MIC [15]: 5.47 | fAUC/MIC [16]: 7.5 | log10CFU/ml [17]: -2.3 | fAUC/MIC [18]: 3.27 | log10CFU/ml [19]: -1.51 | fAUC/MIC [20]: 5.37 | fAUC/MIC [21]: 3.62 | fAUC/MIC [22]: 7.3 | log10CFU/ml [23]: -3.15 | fAUC/MIC [24]: 5.19 | fAUC/MIC [25]: 4.46 | fAUC/MIC [26]: 3.88 | fAUC/MIC [27]: 7.7 | fAUC/MIC [28]: 3.09 | fAUC/MIC [29]: 7.78
